Source: PubChem (several laboratories)
Most compounds without a hit are left out; they make up all but 3.7% or so of the library.
MDM2 E3 inh: inhibitors of human Mdm2 E3 ubiquitin ligase. Q00987. cell-based MDM2 ubiquitination luciferase reporter, 2 h; 0 = plate control, 100 = twice control, blank-subtracted. signal enhancement, % at 5 µM. 210,000 tested, 0.11% active. AID 1230;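 active means signal enhancement of 30% or more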;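 further: luminescence tracks abundance of the self-degrading MDM2-luciferase fusion protein; higher signal means inhibition of MDM2 E3 ligase activity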
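Material: stable MDM2–luciferase fusion reporter cells / Quantity: 2000 cells/well / Dosing: single 5 µM compound dose, 0.2% final DMSO / Buffer or medium: DMEM / Schedule: 4 h cell settling then 2 h compound exposure, 37 °C / Detection: luminescence with SteadyLite reagent, 15 min at room temperature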
Mdm2 MdmX PPI: disrupts the human Mdm2-MdmX interaction | 330,000 tested, 3% active | inhibition, % at 8 µM | O15151+Q00987 | SaOS-2 split-luciferase Mdm2/MdmX complementation, luminescence;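 active means inhibition of at least 50% at 8 µM in the primary screen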
Target sequence (O15151 whole entry, looked up): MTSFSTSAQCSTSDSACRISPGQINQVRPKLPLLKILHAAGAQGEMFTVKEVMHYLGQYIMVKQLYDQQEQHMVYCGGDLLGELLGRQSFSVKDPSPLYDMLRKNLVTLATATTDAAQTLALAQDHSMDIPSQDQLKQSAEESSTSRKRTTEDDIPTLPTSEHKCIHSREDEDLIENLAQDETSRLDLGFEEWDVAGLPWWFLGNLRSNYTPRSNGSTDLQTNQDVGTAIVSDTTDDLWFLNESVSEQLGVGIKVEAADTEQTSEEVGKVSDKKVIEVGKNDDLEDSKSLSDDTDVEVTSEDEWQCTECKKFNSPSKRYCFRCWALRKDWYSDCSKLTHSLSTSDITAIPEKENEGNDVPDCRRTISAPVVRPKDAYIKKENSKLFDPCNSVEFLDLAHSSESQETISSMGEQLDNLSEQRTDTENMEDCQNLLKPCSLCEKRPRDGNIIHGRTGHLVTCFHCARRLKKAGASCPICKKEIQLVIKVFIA
Target sequence (Q00987 whole entry, looked up): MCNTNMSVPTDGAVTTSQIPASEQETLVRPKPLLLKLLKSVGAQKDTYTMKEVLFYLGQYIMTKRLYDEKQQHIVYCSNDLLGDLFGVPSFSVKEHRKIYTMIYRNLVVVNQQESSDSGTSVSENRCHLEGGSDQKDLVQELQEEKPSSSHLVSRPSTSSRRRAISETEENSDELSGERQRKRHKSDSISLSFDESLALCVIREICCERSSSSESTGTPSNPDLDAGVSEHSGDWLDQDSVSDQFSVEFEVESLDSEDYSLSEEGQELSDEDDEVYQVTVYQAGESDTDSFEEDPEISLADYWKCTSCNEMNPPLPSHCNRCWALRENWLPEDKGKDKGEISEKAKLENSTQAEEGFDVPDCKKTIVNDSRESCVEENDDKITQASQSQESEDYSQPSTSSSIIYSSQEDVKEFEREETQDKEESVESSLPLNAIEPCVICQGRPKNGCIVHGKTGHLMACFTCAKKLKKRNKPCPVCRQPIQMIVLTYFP
Dynein cargo inh: dynein cargo transport inhibition | 3617.4 mouse cells, GR-EGFP nuclear translocation imaging; test concentration mostly 20 µM; stimulated with dexamethasone, 1 µM; active compounds read low | z-score, hits read low | 220,000 tested, 0.47% active;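 active means plate z-score of nuclear minus cytoplasmic receptor signal below a set negative limit, without overly bright fluorescence or cell loss, cut at about -3.5 in these data, passing the limit was not always enough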;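 further: z-score of nuclear minus cytoplasmic ring GR-EGFP intensity difference per well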
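Also added – dexamethasone, 1.0 µM final · Buffer or medium – tet-free, stripped-serum medium · Schedule – induction 48 h, compound 1 h, agonist 30 min · Detection – formaldehyde fixation, Hoechst nuclear stain, 10x automated fluorescence imaging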
UPR CHOP act: apoptotic UPR (CHOP) activation. 330,000 tested, 0.34% active. activation, % at 10 µM. AID 449763. CHO-CHOP luciferase reporter, luminescence; percent of tunicamycin response over DMSO baseline;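 active means at 10 µM dose, activation of 40% or more, normalized to positive control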;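 further: 100% = tunicamycin at 10 µg/mL and 0% = DMSO alone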
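Evaluation: % reporter activation, DMSO baseline versus tunicamycin full activation; System: CHO-CHOP luciferase reporter cell line; Input: 500 cells/well; Incubation: 6 h compound treatment, 37 °C; Measured by: Steady-Glo luciferase luminescence; Dosing: one dose, 10 µM in 0.5% DMSO; Buffer or medium: F12 medium, 10% FBS; Benchmarks: positive tunicamycin 10 µg/mL, negative DMSO alone.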
UPR XBP1 act: activators of adaptive arm of unfolded protein response (XBP1). AID 463104. CHO-XBP1 luciferase reporter, IRE1-XBP1 UPR activation, luminescence; percent of tunicamycin response, DMSO as zero. activation, % at 20 µM. 330,000 tested, 0.33% active;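 active means versus positive control, 20 µM dose yields 30% or more activation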;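 further: 100% = tunicamycin at 10 µg/mL and 0% = DMSO only wells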
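Material: CHO-XBP1 cells stably carrying IRE1-XBP1-driven luciferase reporter | Medium: F12 with 10% serum | Compound dosing: 20 µM single concentration, DMSO 1% | Incubation: Overnight seeding at 37 °C, 6 h compound treatment at 37 °C | Detection: Steady-Glo luminescence read | Read-out basis: % activation of reporter signal versus tunicamycin and DMSO controls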
Beta2AR agonist: activates human beta-2 adrenergic receptor causing internalization; 340,000 tested, 0.43% active; Am2.2-beta2AR cells, FAP receptor internalization, flow cytometry; response, % (concentration not given with the values); P07550;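 active means response above a set limit, near 3 SD of response in nonfluorescent compounds, cut at about 42% in these data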
Mdm2 MdmX conf: confirmation of human Mdm2/MdmX interaction inhibitors. shares compounds with Mdm2 MdmX PPI. Mdm2-MdmX binding, luminescent assay. inhibition, % at 8 µM. 10,000 tested, 55% active. AID 489028; in the data active means inhibition above about 40%
FLuc counter: counter-screen for Mdm2/MdmX inhibitors: full-length luciferase. SaOS-2 full-length luciferase counterscreen, luminescence. 6,200 tested, 77% active. inhibition, % at 8 µM. shares compounds with Mdm2 MdmX PPI;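 active means mean inhibition at 8 µM reaching about 37%, which flags the compound as non-specific, limit read from the data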;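 further: p53-null SaOS-2 cells with luciferase driven by a doxycycline-inducible promoter; compound on cells about two nights before reading with doxycycline added after day one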
Active calls of the source: *.

Results for COC(=O)C1=C(c2cc3ccccc3s2)C[C@@H]2CC[C@H]1N2C(=O)N1CCCCC1 ?
Mdm2 MdmX PPI: 52*; UPR CHOP act: 0; UPR XBP1 act: -1; Beta2AR agonist: -9; Mdm2 MdmX conf: 57*; FLuc counter: 40*

Results for COc1ccc2c(c1)C(NC(C)=O)CCc1cc(OC)c(OC)c(OC)c1-2 (centres undefined) ?
Beta2AR agonist: 10

What do the screens show for `CCC(=NCc1ccc(F)cc1)c1c(O)n(C)c(=O)n(C)c1=O`?
MDM2 E3 inh: -4; Mdm2 MdmX PPI: 12; Dynein cargo inh: 1.2; UPR CHOP act: -1; UPR XBP1 act: 2; Beta2AR agonist: 1

What do the screens show for `CCOc1ccc(N2C(=O)/C(=C/c3ccc(C)o3)C(=O)NC2=S)cc1`?
Mdm2 MdmX PPI: 7; UPR CHOP act: 1; UPR XBP1 act: -2; Beta2AR agonist: 30

Results for C=C1C(=O)O[C@@H]2C[C@@H](C)[C@@H]3C=CC(=O)[C@@]3(C)[C@@H](OC(=O)CC(=O)O[C@H]3[C@@H]4C(=C)C(=O)O[C@@H]4C[C@@H](C)[C@@H]4C=CC(=O)[C@]43C)[C@H]12 ?
MDM2 E3 inh: -12; Mdm2 MdmX PPI: 97*; Dynein cargo inh: -4*; UPR CHOP act: -9; UPR XBP1 act: -9; Beta2AR agonist: 48*; Mdm2 MdmX conf: 100*; FLuc counter: 4

Results for Cc1ccc2c(c1)C1CN(C)CCC1N2C(=O)c1ccc(Br)o1 (centres undefined) ?
MDM2 E3 inh: -10; Mdm2 MdmX PPI: 17; Dynein cargo inh: -0.28; UPR CHOP act: -1; UPR XBP1 act: 4; Beta2AR agonist: 3

Results for C[n+]1c(-c2ccccc2)cc(CCCCc2cc(-c3ccccc3)[n+](C)c(-c3ccccc3)c2)cc1-c1ccccc1 ?
MDM2 E3 inh: -12; Mdm2 MdmX PPI: 64*; Dynein cargo inh: 0.75; UPR CHOP act: -2; UPR XBP1 act: 2; Beta2AR agonist: 14; Mdm2 MdmX conf: 32

How did CN1CCCN(C(=O)COc2ccccc2Br)CC1 do in these assays?
Mdm2 MdmX PPI: -6; UPR CHOP act: 1; UPR XBP1 act: -1; Beta2AR agonist: 0

What do the screens show for `Brc1ccc(-[n+]2c(-c3ccccc3)cc(-c3ccccc3)cc2-c2ccccc2)cc1`?
Mdm2 MdmX PPI: 87*; UPR CHOP act: 13; UPR XBP1 act: 5; Beta2AR agonist: 4; Mdm2 MdmX conf: 74*; FLuc counter: 24

What do the screens show for `CCCCn1c(=O)c(C(=O)Nc2ccccc2S(N)(=O)=O)c(O)c2ccccc21`?
MDM2 E3 inh: -3; Mdm2 MdmX PPI: 52*; Dynein cargo inh: -0.38; UPR CHOP act: 1; UPR XBP1 act: 4; Beta2AR agonist: 3; Mdm2 MdmX conf: 48*; FLuc counter: 40*

How did CNCC(O)c1cc(OCc2ccccc2)c(OCc2ccccc2)cc1F (centres undefined) do in these assays?
Mdm2 MdmX PPI: 82*; UPR CHOP act: 0; UPR XBP1 act: 3; Beta2AR agonist: 36; Mdm2 MdmX conf: 8

What do the screens show for `COc1cc2c(c(OC)c1OC)-c1ccc(O)c(=O)cc1C(NC(C)=O)CC2` (centres undefined)?
Mdm2 MdmX PPI: 69*; UPR CHOP act: 1; UPR XBP1 act: 16; Beta2AR agonist: 12; Mdm2 MdmX conf: 66*; FLuc counter: 110*

How did C[C@H]1CCC[C@@H](O)CCC/C=C/c2cc(O)cc(O)c2C(=O)O1 do in these assays?
MDM2 E3 inh: 6; Mdm2 MdmX PPI: 40; Dynein cargo inh: -1.2; UPR CHOP act: 1; UPR XBP1 act: -1; Beta2AR agonist: 4

What do the screens show for `Cc1ccccc1[N+](=O)[O-]`?
Mdm2 MdmX PPI: -12; UPR CHOP act: 1; UPR XBP1 act: -2; Beta2AR agonist: 0

How did CC(C)(C)c1ccc(O)c(N=Cc2c(O)ccc3ccccc23)c1 do in these assays?
Mdm2 MdmX PPI: 50*; UPR CHOP act: 10; UPR XBP1 act: -3; Beta2AR agonist: -324; Mdm2 MdmX conf: 18

How did NC(=O)c1cn(C2OC(CO)C(O)C2O)c2ncnc(N)c12 (centres undefined) do in these assays?
MDM2 E3 inh: -27; Mdm2 MdmX PPI: 100*; Dynein cargo inh: 0.5; UPR CHOP act: -4; UPR XBP1 act: 1; Beta2AR agonist: -5; Mdm2 MdmX conf: 99*; FLuc counter: 1

Results for COc1ccc(NC(=O)c2cn(CCC#N)nc2-c2cccc([N+](=O)[O-])c2)cc1 ?
Mdm2 MdmX PPI: -21; Dynein cargo inh: -1.2; UPR CHOP act: 1; UPR XBP1 act: -1; Beta2AR agonist: -1

Results for CCCNC(=O)N1[C@H]2CC[C@@H]1C(C(=O)OC)=C(c1cccc(OC)c1OC)C2 ?
Mdm2 MdmX PPI: 7; UPR CHOP act: -1; UPR XBP1 act: 1; Beta2AR agonist: -2

Results for CCCOC(=O)c1ccc(-[n+]2c(-c3ccccc3)cc(-c3ccccc3)cc2-c2ccccc2)cc1 ?
Mdm2 MdmX PPI: 89*; UPR CHOP act: 36; UPR XBP1 act: 4; Beta2AR agonist: -2; Mdm2 MdmX conf: 87*; FLuc counter: 18

What do the screens show for `O=C(c1cc(=O)[nH]c2ccc(Br)cc12)N1CCC2(CC1)OCCO2`?
MDM2 E3 inh: -20; Mdm2 MdmX PPI: 1; Dynein cargo inh: -0.11; UPR CHOP act: -5; UPR XBP1 act: -3; Beta2AR agonist: 14

Results for COc1cc(/C=C/c2nc3ccccc3c(=O)n2-c2ccc(O)cc2)ccc1O ?
Mdm2 MdmX PPI: 77*; UPR CHOP act: 4; UPR XBP1 act: 14; Beta2AR agonist: -45; Mdm2 MdmX conf: 46*; FLuc counter: 95*

What do the screens show for `CNc1ccc2nc3ccccc3[n+](C)c2c1`?
Mdm2 MdmX PPI: 83*; UPR CHOP act: 2; UPR XBP1 act: -6; Beta2AR agonist: 2; Mdm2 MdmX conf: 50*; FLuc counter: 9

What do the screens show for `CCCCn1c(O)c(/C=C/C=Nc2ccccc2)c(=O)[nH]c1=O`?
MDM2 E3 inh: -15; Mdm2 MdmX PPI: -8; Dynein cargo inh: -0.51; UPR CHOP act: 4; UPR XBP1 act: 1; Beta2AR agonist: -17
